# Results pooled from the literature.
# Compare with care: the assays were run in different laboratories.
# Target: 3-phosphoinositide-dependent protein kinase 1 (PDPK1, Homo sapiens, UniProt O15530)
# Residues used in one study (O15530 1-556): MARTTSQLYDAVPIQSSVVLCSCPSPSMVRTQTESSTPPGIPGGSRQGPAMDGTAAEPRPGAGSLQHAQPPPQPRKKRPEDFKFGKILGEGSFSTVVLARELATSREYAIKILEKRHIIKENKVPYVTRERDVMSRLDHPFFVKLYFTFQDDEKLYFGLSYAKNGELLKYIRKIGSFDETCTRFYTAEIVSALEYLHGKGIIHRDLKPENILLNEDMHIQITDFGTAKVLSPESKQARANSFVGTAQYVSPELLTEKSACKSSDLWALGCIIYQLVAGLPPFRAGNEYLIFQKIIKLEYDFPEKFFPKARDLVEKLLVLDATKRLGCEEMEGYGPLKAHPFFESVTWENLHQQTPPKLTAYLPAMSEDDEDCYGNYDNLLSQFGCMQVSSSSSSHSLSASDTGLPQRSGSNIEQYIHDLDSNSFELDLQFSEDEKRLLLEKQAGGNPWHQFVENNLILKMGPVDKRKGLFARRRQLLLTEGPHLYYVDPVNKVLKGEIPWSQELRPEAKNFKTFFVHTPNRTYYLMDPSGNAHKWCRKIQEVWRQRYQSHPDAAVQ
SMILES,read-out,method,tested at,remaining binding [%]
CCN1CCN(Cc2ccc(C(=O)Nc3ccc(C)c(Oc4ccc5c(c4)CC(=O)N5)c3)cc2C(F)(F)F)CC1,binding,competition with immobilised ligand,1 µM,100
Cn1cc(Cl)c2c(Oc3c(F)cc(Nc4cc(Cl)nc(N)n4)cc3F)ccnc21,cell-free assay,competition with immobilised ligand,0.1 µM,61
O=C(c1ccc(Nc2ncc(Cl)c(-c3cc4ccccc4s3)n2)cc1)N1CCC(N2CCCC2)CC1,binding,competition with immobilised ligand,1 µM,78
C=CC(=O)N1CCC(C(=O)NCC(=O)N2CCN(c3nc(-c4cnc(N)nc4C(F)F)nc(N4CCOCC4)n3)CC2)CC1,binding,competition with immobilised ligand,1 µM,93
CNC(=O)c1cc(Oc2ccc(NC(=O)Nc3ccc(Cl)c(C(F)(F)F)c3)cc2)ccn1,cell-free assay,competition with immobilised ligand,10 µM,85
CN(CCCC(F)(F)F)c1nccc(-c2cnn3ncccc23)n1,binding,,1 µM,100
Nc1ncc2c(n1)-c1c([nH]c3ccc(C#CC4CC4)cc13)CCCC2,binding,competition with immobilised ligand,1 µM,91
Cc1ccc(NC(=O)c2ccc(CN3CCN(C)CC3)cc2)cc1Nc1nccc(-c2cccnc2)n1,cell-free assay,competition with immobilised ligand,10 µM,100
C[C@@H](c1ccc(-n2cnc3c(N)ncnc32)cc1)N1CCc2nn(C)c(Cc3ccccc3)c2C1=O,binding,competition with immobilised ligand,0.1 µM,100
Cc1cnc(Nc2ccc(C(=O)N3CCC(N4CCCC4)CC3)cc2)nc1-c1cc2ccccc2s1,binding,competition with immobilised ligand,1 µM,72
CCCCN(CCCC)C(=O)CN1C[C@@H](c2cc(OC)c3c(c2)OCO3)[C@H](C(=O)O)[C@H]1CC(C)(C)CCC,cell-free assay,competition with immobilised ligand,1 µM,77.3
CCN(CC)Cc1cc(Nc2ccnc3cc(Cl)ccc23)ccc1O,cell-free assay,competition with immobilised ligand,10 µM,93
C[C@@H]1CCN(c2nccc(-c3cnn4ncccc34)n2)C1,binding,,1 µM,89
CC(C)(C)c1ccc(-c2nc(CBr)nn2-c2cccc(O)c2)cc1,cell-free assay,competition with immobilised ligand,10 µM,89
CNC(=O)Nc1ccc2c(c1)CC[C@@]21OC(=O)N(CC(=O)N(Cc2ccc(F)cc2)[C@@H](C)C(F)(F)F)C1=O,cell-free assay,competition with immobilised ligand,1 µM,88
CN(C)c1ncc(F)c(-c2cnn3ncccc23)n1,binding,,1 µM,99
O=C(Nc1c[nH]nc1C(=O)NC1CCNCC1)c1cc(F)cc(F)c1,binding,competition with immobilised ligand,1 µM,90
CCN(CC)CCNC(=O)c1c(C)[nH]c(/C=C2\C(=O)Nc3ccc(F)cc32)c1C,cell-free assay,competition with immobilised ligand,10 µM,39
COc1ccc2cc(OCC3(C(=O)O)CN(C(=O)c4ccc(F)cc4)C3)ccc2c1,cell-free assay,competition with immobilised ligand,1 µM,100
C[C@@H]1CN(c2ccc3ncc(-c4ccc5[nH]nc(C6CC6)c5c4)n3n2)C[C@H](C)O1,binding,competition with immobilised ligand,50 nM,100
Cc1nc(Cc2cccc(C(F)(F)F)c2)sc1-c1ccc(C(N)=O)nc1,cell-free assay,competition with immobilised ligand,1 µM,82
CN(C)c1nccc(-c2cnn3ncccc23)n1,binding,,1 µM,100
O=C(c1ccc(Nc2ncc(Cl)c(-c3ccc(Cl)s3)n2)cc1)N1CCC(N2CCCC2)CC1,binding,competition with immobilised ligand,1 µM,82
Cc1c(-c2ccccc2)oc2c(C(=O)OCCN3CCCCC3)cccc2c1=O,cell-free assay,competition with immobilised ligand,10 µM,100
CS(=O)(=O)NCC[C@H](NC(=O)c1cncc2c1cnn2-c1ccc(F)cc1)c1ccnc(S(C)(=O)=O)c1,cell-free assay,competition with immobilised ligand,1 µM,100
CN1CC[C@H](c2c(O)cc(O)c3c(=O)cc(-c4ccccc4Cl)oc23)[C@H](O)C1,cell-free assay,competition with immobilised ligand,10 µM,100
CN(c1nccc(-c2cnn3ncccc23)n1)C1CC1,binding,,1 µM,100
O=C(Nc1cccnn1)N1CCC(=Cc2cccc(Oc3ccc(C(F)(F)F)cn3)c2)CC1,cell-free assay,competition with immobilised ligand,1 µM,85
Cc1nc(Nc2ncc(C(=O)Nc3c(C)cccc3Cl)s2)cc(N2CCN(CCO)CC2)n1,cell-free assay,competition with immobilised ligand,10 µM,100
COc1cnc(Nc2cccc(S(N)(=O)=O)c2)nc1N1CCN(c2ccccc2)CC1,binding,competition with immobilised ligand,1 µM,100
N[C@@H]1CCN(c2nccc(-c3cnn4ncccc34)n2)C1,binding,,1 µM,96
CS(=O)(=O)CCNCc1ccc(-c2ccc3ncnc(Nc4ccc(OCc5cccc(F)c5)c(Cl)c4)c3c2)o1,cell-free assay,competition with immobilised ligand,0.1 µM,100
COc1ccc2c(c1)O[C@H](c1ccc(OC)c(OC)c1)C[C@@H]2NC(=O)C1(c2ccc3c(c2)OC(F)(F)O3)CC1,cell-free assay,competition with immobilised ligand,1 µM,100
